This is a sample that favours compounds with a hit; in the whole collection about 27% have one here.
Cav3 T inh: blocks human Cav3.2 T-type calcium channel | O95180 | Cav3.2-expressing cells, Fluo-4 calcium fluorescence FDSS; hits give low values | B-score at 10 µM | 100,000 compounds, 4% hits | AID 449739;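 active = single-dose well whose peak fluorescence ratio is a statistical outlier from its plate by either plate-standardised score or position-corrected B-score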
CYP2C19 activ: increases human CYP2C19 enzyme activity | 96,000 tested, under 10 active | activation factor at 5 µM | recombinant CYP2C19, luciferin-H EGE luminescence; hits give high values; 0 = fully inhibited enzyme, 1 = untreated enzyme | AID 1025;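 active = activation factor of at least 2 at 5 µM in the primary screen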;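 note: 0 = wells with 2.5 mM tranylcypromine and 1 = vehicle-only wells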
CYP2C19 inhib: blocks human cytochrome P450 2C19; P33261; CYP2C19 Supersomes, luciferin-H EGE luminescence, 30 min; inhibition, % at 5 µM; 96,000 compounds, 21% hits; AID 778;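 active = CYP2C19 inhibition above a set limit at 5 µM in the primary screen, cut at about 50% in these data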;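 note: plate controls were negative control wells for no effect and 2.5 mM tranylcypromine positive control for full effect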
Rev-RRE block: disrupts HIV-1 Rev binding to RRE RNA. P05866. AID 704. inhibition, % at 8 µM. Rev peptide-RRE RNA binding, FRET. 97,000 compounds, 0.79% hits;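 active = inhibition above the screen-wide mean plus 3 SD, cut at about 35% in these data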;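 note: 0% = median DMSO wells and 100% = median Neomycin B control wells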
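Assay system: Labelled RRE RNA duplex and labelled Rev peptide | Times: 5 min preincubation and 15 min binding, 25 °C | Detection: FRET, ex 480 nm, em 540 and 671 nm | Evaluation: % inhibition of FRET ratio versus controls | Benchmarks: DMSO wells as 0% and neomycin B wells as 100% inhibition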
CYP2C9 inhib: blocks human cytochrome P450 2C9. P11712. CYP2C9 Supersomes, luciferin-H conversion, luminescence. 96,000 compounds, 20% hits. inhibition, % at 5 µM;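 active = blocking of liver enzyme CYP2C9 beyond about 50% at 5 µM, limit read from the data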
CYP2C9 activ: CYP2C9 (human) activation | P11712 | recombinant CYP2C9, luciferin-H conversion, luminescence; hits give high values; factor 1 = untreated enzyme, 0 = blocked | activation factor at 5 µM | 96,000 compounds, 1.4% hits | AID 1024;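 active = activation factor of 2 or more for CYP2C9 at a 5 µM dose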;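 note: 0 = sulfaphenazole-blocked wells and 1 = vehicle-only wells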
Numbers without * were called inactive; / = no result shown; [ ] = dose if it differs, or a comment.

SMILES	Cav3 T inh	CYP2C19 activ	CYP2C19 inhib	Rev-RRE block	CYP2C9 inhib	CYP2C9 activ
CS(=O)(=O)n1nc(OC(=O)c2cccs2)cc1N	1	/	/	/	/	/
CSc1ccccc1NC(=O)CN(c1cc(C)cc(C)c1)S(C)(=O)=O	-2.5	0.4	58*	11	71*	0.3
CCN(CC)CCN1C(=O)C(=O)/C(=C(/O)c2ccc(OC)cc2)C1c1ccco1 (configuration not stated)	/	1.1	-8	7	-2	1
Cc1cccc(CCNC(=O)C2CCCN(S(=O)(=O)c3cnc[nH]3)C2)c1 (configuration not stated)	-0.61	0.1	92*	-2	77*	0.2
CCOC(=O)c1ccc(Cn2cnc3ccccc3c2=O)cc1	-0.047	0.4	62*	2	55*	0.5
Cc1c(CN(C)C)c2c(n1Cc1ccccc1)C(=O)c1ccc(Br)cc1-2	0.7	0.2	79*	13	63*	0.4
COC(=O)C1=C(C)N(C)C(C)=C(C(=O)OC)C1c1ccc(C(=O)OC)cc1	-1.4	0	97*	3	92*	0.1
Cc1ccc2nc(N3CCN(S(=O)(=O)c4ccc(C)c(Cl)c4)CC3)c(C#N)cc2c1	-2.3	0.8	20	17	42	0.6
Cc1cccc(NC(=O)c2snc3c(=O)[nH]cnc23)c1	0.62	0.7	34	1	52*	0.5
N/C(=N/O)c1nc(N2CCCCC2)nc(N2CCCCC2)n1	0.035	/	/	6	/	/
C=CCn1c(CCNC(=O)c2ccccc2F)nnc1SCC(=O)Nc1nc(C)cs1	/	0.7	31	2	50*	0.5
CCOc1ccc2nc(NC(=O)Nc3cccs3)sc2c1	-0.077	/	/	/	/	/
COc1ccccc1N1CCN(C(=O)CSc2nc(C)c(Cc3ccccc3)c(=O)[nH]2)CC1	-3	0.8	23	3	26	0.7
CC#CCN1c2ccccc2[C@]23C[C@@H](C(=O)OC)N(C(=O)C4CCC4)C2=NC(C(=O)OC)=C(C(=O)OC)[C@H]13	-1	/	/	/	/	/
Cc1ccc2c(c1)cc(CN(Cc1ccc3c(c1)OCO3)C(=O)c1ccccc1)c1nnnn12	-0.029	1.1	-13	8	-9	1.1
O=C1c2ccccc2C(=O)N1CCn1c(=O)oc2ccccc21	-2	0.7	32	11	-9	1.1
COCCN1Cc2cccc(C(=O)Nc3c(C)cccc3C)c2C1=O	1.5	0.6	42	-3	25	0.8
COc1ccc(NC(=O)C2CC(=O)NC3=C2C(=O)CC(C)(C)C3)cc1 (configuration not stated)	-0.089	1.1	-7	3	-6	1.1
Cc1nn(-c2ccc(Cl)cc2)c(N)c1C(O)(CSc1nccn1C)C(F)(F)F (configuration not stated)	-0.66	0.3	75*	/	87*	0.1
CCn1c(SCC(=O)c2[nH]c(C)c(C(C)=O)c2C)nnc1-c1ccncc1	-0.14	0.3	66*	1	8	0.9
O=C(NCCCN1CCN(c2ccccc2F)CC1)C1CCC(=O)N1C1CCCC1 (configuration not stated)	0.89	/	/	/	/	/
CCOc1ccc2nc(NC(=O)Cc3cccs3)sc2c1	-0.34	0.7	30	3	30	0.7
Cc1cc(C(F)(F)F)nn1CC(=O)N1CCOCC1	0.38	1	0	9	12	0.9
Cc1ccc(Cn2c(CN(C)Cc3ccccc3)nc3c2c(=O)n(C)c(=O)n3C)cc1	-5.2*	0.2	78*	0	94*	0.1
O=C(O)/C=C\C(=O)Nc1ccccc1C#Cc1ccccc1	0.34	1	3	4	62*	0.4
SMILES	Cav3 T inh	CYP2C19 activ	CYP2C19 inhib	Rev-RRE block	CYP2C9 inhib	CYP2C9 activ
Cc1ccc(C)c(N=Nc2nc3ccccc3n2C)c1	-0.58	0.3	66*	8	32	0.7
Cc1c(NS(=O)(=O)c2ccc3c(c2)OCCO3)cccc1-c1nc2cccnc2s1	-2.5	0	100*	5	83*	0.2
Cc1ccc2nc3sc(C(=O)NCc4ccco4)c(N)c3cc2c1	-0.079	/	/	37*	/	/
Cn1cccc1/C=C1/SC(=S)N(CC(=O)O)C1=O	-1.1	/	/	/	/	/
O=C(CSc1nc2cc(Cl)ccc2o1)N1CCOCC1	/	0.6	40	-4	26	0.7
CCCn1c2ccc(/C(C)=N\O)cc2c2cc(/C(C)=N/O)ccc21	0.22	1.1	-8	23	0	1
COc1cccc(-c2nnc(SCC(=O)N3CC(C)CC(C)C3)o2)c1 (configuration not stated)	-3.6	0.4	65*	4	-17	1.2
Cc1c(CCO)c(=O)n(C)n1C(=O)c1ccc(Cl)cc1	0.31	0.4	56*	-4	4	1
O=C(NCCN1CCN(c2ccccc2)CC1)C1CCN(S(=O)(=O)c2cccs2)CC1	0.81	0.9	12	6	15	0.9
Cc1ccc(NC(=O)C2(c3ccccc3)CC2(Cl)Cl)cc1C (configuration not stated)	/	0.3	74*	13	30	0.7
O=C(OCC(=O)N1CCN(C(=O)c2ccco2)CC1)c1cc(-c2ccc(Cl)c(Cl)c2Cl)nc2ccccc12	-3	0.6	40	-2	69*	0.3
O=C(Nc1ccc(Cc2ccncc2)cc1)c1ccco1	0.18	0	96*	4	98*	0
O=C1Nc2ccccc2C12OCC(COc1ccc(Cl)cc1)O2 (configuration not stated)	-5.4*	0.2	84*	11	20	0.8
CCOC(=O)C1=C(C)N=c2s/c(=C\c3ccncc3)c(=O)n2C1c1ccc2c(c1)OCO2 (configuration not stated)	-3.4	0.2	85*	/	85*	0.2
O=C(O)Cn1c(SCc2ccccc2)nc2ccccc21	-0.65	0.9	10	7	43	0.6
O=C(NCc1ccccn1)C1COc2ccccc2O1 (configuration not stated)	-0.25	0.2	77*	/	-1	1
CCOC(=O)c1c(NC(=O)CSc2nnnn2CC)sc(C)c1C	-0.66	0.9	14	12	52*	0.5
C/C=C1\COC(C(=O)NCc2ccccc2)(C(F)(F)F)C=C1C=C1CCCCC1 (configuration not stated)	-4.3*	/	/	/	/	/
CCN1CCN(c2nc3ccccc3nc2C(C#N)C(=O)OC2CCCCC2)CC1 (configuration not stated)	-1.2	0.9	6	13	20	0.8
O=C(c1ccc(Cl)cc1)c1ccc(CN2C(=O)c3ccccc3C2=O)o1	-0.21	0.9	11	13	46	0.5
CC(C)CC(C)NNC(=O)c1cc2ccccc2[nH]1 (configuration not stated)	-0.35	0.5	48	7	6	0.9
CCc1ccc(-c2cc(C(=O)N3N=C(C(F)F)CC3(O)C(F)F)c3ccccc3n2)cc1 (configuration not stated)	-1.5	0.8	22	15	78*	0.2
CCCCSc1nc(O)c(Cc2ccccc2)c(=O)[nH]1	-0.039	0.9	13	3	22	0.8
CCc1nc(NCCN2CCOCC2)c(C#N)c2c1CCCC2	-0.41	0.3	69*	13	10	0.9
CC(=O)C1=C(C)NC(SCC(=O)c2ccc(Cl)cc2Cl)=C(C#N)C1c1ccco1 (configuration not stated)	-2.6	0	100*	12	100*	0
CC(C)NC(=O)c1ccc2c(c1)N(CC(=O)N1CCOCC1)C(=O)C(C)(C)O2	0.26	0.9	8	5	15	0.8

Screening data (PubChem BioAssay)
